Assay results published in ChEMBL document CHEMBL2034908, “Isoxazolo(aza)naphthoquinones: a new class of cytotoxic Hsp90 inhibitors” (Eur J Med Chem, 2012).

tested on: NCI-H460; assay: Cytotoxicity against human NCI-H460 cells after 72 hrs; assay type: functional, cell-based; conditions: NCI-H460, 72 h
In short: (§1)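 Compounds were dissolved fresh in DMSO and diluted in culture medium. Cells were exposed for 72 h at 37 °C in medium with 10% heat-inactivated FBS under 5% CO2. IC50 reported ± SD. STO cells were grown in 50/50 DMEM-Ham's F12 with 10% FBS and 2 mM L-Gln.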

Compound | IC50 [nM]
O=C1c2ccccc2C(=O)c2c(-c3ccncc3)noc21 | 140
O=C1c2ccccc2C(=O)c2c(-c3cccnc3)noc21 | 62
O=C1c2ccccc2C(=O)c2c(-c3ccc(O)cc3)noc21 | 510
O=C1c2ccncc2C(=O)c2c(-c3ccc(F)cc3)noc21 | 183
CC(=O)Oc1cccc2c1C(=O)c1c(-c3ccncc3)noc1C2=O | 150
O=C1c2ccccc2C(=O)c2c(-c3ccc4[nH]ccc4c3)noc21 | 300
O=C1c2ccccc2C(=O)c2c(-c3ccc[n+](Cc4ccccc4)c3)noc21.[Br-] | 21
C[n+]1ccc(-c2noc3c2C(=O)c2ccccc2C3=O)cc1.[I-] | 330
CC(=O)Oc1cccc2c1C(=O)c1c(-c3cc[n+](Cc4ccccc4)cc3)noc1C2=O.[Br-] | > 1000
O=C1c2ccccc2C(=O)c2c(-c3ccc(F)cc3)noc21 | 350
O=C1c2ccccc2C(=O)c2c(/C=C/c3ccccc3)noc21 | > 1000
Cl.O=C1c2ccccc2C(=O)c2c(-c3ccc(OCCN4CCOCC4)cc3)noc21 | 866
CC(=O)Oc1c2ccccc2c(OC(C)=O)c2c(-c3ccc(F)cc3)noc12 | > 1000
C=CCNC1=C2C[C@@H](C)C[C@H](OC)[C@H](O)[C@@H](C)/C=C(\C)[C@H](OC(N)=O)[C@@H](OC)/C=C\C=C(/C)C(=O)NC(=CC1=O)C2=O [TANESPIMYCIN] | 10
O=C1c2cccc(O)c2C(=O)c2c(-c3ccncc3)noc21 | 880
O=C1c2ccccc2C(=O)c2c(-c3ccccn3)noc21 | 1000
COc1cccc2c1C(=O)c1c(-c3cc[n+](Cc4ccccc4)cc3)noc1C2=O.[Br-] | 180
COc1cc(O)c(-c2noc3c2C(=O)c2ccccc2C3=O)cc1Cl | > 1000

tested on: not listed separately; assay: Cytotoxicity against human STO cells after 72 hrs; assay type: functional, cell-based; conditions: not given; in short: as §1

Compound | IC50 [nM]
O=C1c2ccccc2C(=O)c2c(-c3ccncc3)noc21 | 11
O=C1c2ccccc2C(=O)c2c(-c3cccnc3)noc21 | 40
O=C1c2ccccc2C(=O)c2c(-c3ccc(O)cc3)noc21 | 460
O=C1c2ccncc2C(=O)c2c(-c3ccc(F)cc3)noc21 | 4
CC(=O)Oc1cccc2c1C(=O)c1c(-c3ccncc3)noc1C2=O | 150
O=C1c2ccccc2C(=O)c2c(-c3ccc4[nH]ccc4c3)noc21 | 320
O=C1c2ccccc2C(=O)c2c(-c3ccc[n+](Cc4ccccc4)c3)noc21.[Br-] | 10
C[n+]1ccc(-c2noc3c2C(=O)c2ccccc2C3=O)cc1.[I-] | 1200
CC(=O)Oc1cccc2c1C(=O)c1c(-c3cc[n+](Cc4ccccc4)cc3)noc1C2=O.[Br-] | 3960
O=C1c2ccccc2C(=O)c2c(-c3ccc(F)cc3)noc21 | 20
O=C1c2ccccc2C(=O)c2c(/C=C/c3ccccc3)noc21 | 120
Cl.O=C1c2ccccc2C(=O)c2c(-c3ccc(OCCN4CCOCC4)cc3)noc21 | 1130
CC(=O)Oc1c2ccccc2c(OC(C)=O)c2c(-c3ccc(F)cc3)noc12 | 670
O=C1c2cccc(O)c2C(=O)c2c(-c3ccncc3)noc21 | 103
O=C1c2ccccc2C(=O)c2c(-c3ccccn3)noc21 | 20
COc1cccc2c1C(=O)c1c(-c3cc[n+](Cc4ccccc4)cc3)noc1C2=O.[Br-] | 168
COc1cc(O)c(-c2noc3c2C(=O)c2ccccc2C3=O)cc1Cl | 300

tested on: NCI-H460; assay: Cytotoxicity against human NCI-H460 cells at >1 uM after 72 hrs; assay type: functional; conditions: not given

Compound | Activity [%]
CC(=O)Oc1cccc2c1C(=O)c1c(-c3cc[n+](Cc4ccccc4)cc3)noc1C2=O.[Br-] | 32
O=C1c2ccccc2C(=O)c2c(/C=C/c3ccccc3)noc21 | 40

tested on: A-431; assay: Cytotoxicity against human A431 cells after 72 hrs; assay type: functional, cell-based; conditions: A-431, 72 h

Compound | IC50 [nM]
O=C1c2ccccc2C(=O)c2c(-c3ccncc3)noc21 | 56
O=C1c2ccccc2C(=O)c2c(-c3cccnc3)noc21 | 43
O=C1c2ccccc2C(=O)c2c(-c3ccc(O)cc3)noc21 | 210
O=C1c2ccncc2C(=O)c2c(-c3ccc(F)cc3)noc21 | 4
CC(=O)Oc1cccc2c1C(=O)c1c(-c3ccncc3)noc1C2=O | 60
O=C1c2ccccc2C(=O)c2c(-c3ccc4[nH]ccc4c3)noc21 | 320
O=C1c2ccccc2C(=O)c2c(-c3ccc[n+](Cc4ccccc4)c3)noc21.[Br-] | 20
C[n+]1ccc(-c2noc3c2C(=O)c2ccccc2C3=O)cc1.[I-] | 480
CC(=O)Oc1cccc2c1C(=O)c1c(-c3cc[n+](Cc4ccccc4)cc3)noc1C2=O.[Br-] | 3960
O=C1c2ccccc2C(=O)c2c(-c3ccc(F)cc3)noc21 | 260
O=C1c2ccccc2C(=O)c2c(/C=C/c3ccccc3)noc21 | 320
Cl.O=C1c2ccccc2C(=O)c2c(-c3ccc(OCCN4CCOCC4)cc3)noc21 | 440
CC(=O)Oc1c2ccccc2c(OC(C)=O)c2c(-c3ccc(F)cc3)noc12 | 690
C=CCNC1=C2C[C@@H](C)C[C@H](OC)[C@H](O)[C@@H](C)/C=C(\C)[C@H](OC(N)=O)[C@@H](OC)/C=C\C=C(/C)C(=O)NC(=CC1=O)C2=O [TANESPIMYCIN] | 69
O=C1c2cccc(O)c2C(=O)c2c(-c3ccncc3)noc21 | 68
O=C1c2ccccc2C(=O)c2c(-c3ccccn3)noc21 | 340
COc1cccc2c1C(=O)c1c(-c3cc[n+](Cc4ccccc4)cc3)noc1C2=O.[Br-] | 168
COc1cc(O)c(-c2noc3c2C(=O)c2ccccc2C3=O)cc1Cl | 2980

target: not listed separately; assay: Binding affinity to Hsp90 after 4 hrs by GM-FITC based fluorescence polarization assay; conditions: not given
In short: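 Commercial Hsp90 at 30 nM was mixed with GM-FITC tracer at 5 nM and serially diluted compound. Buffer: 20 mM HEPES(K) pH 7.3, 50 mM KCl, 5 mM MgCl2, 20 mM Na2MoO4, 0.01% NP40, with fresh 0.1 mg/ml bovine gamma globulin and 2 mM DTT. Shaken 4 h at 4 °C, then FP read in mP. IC50 is the concentration displacing 50% of tracer, from triplicate wells by nonlinear least-squares fit.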

Compound | IC50 [nM] | pIC50
O=C1c2ccncc2C(=O)c2c(-c3ccc(F)cc3)noc21 | 5600 | 5.25
CC(=O)Oc1cccc2c1C(=O)c1c(-c3ccncc3)noc1C2=O | 84 | 7.08
O=C1c2ccccc2C(=O)c2c(-c3ccc4[nH]ccc4c3)noc21 | > 100000 | 5.71
C[n+]1ccc(-c2noc3c2C(=O)c2ccccc2C3=O)cc1.[I-] | 630 | 6.2
CC(=O)Oc1cccc2c1C(=O)c1c(-c3cc[n+](Cc4ccccc4)cc3)noc1C2=O.[Br-] | 31 | 7.51
Cl.O=C1c2ccccc2C(=O)c2c(-c3ccc(OCCN4CCOCC4)cc3)noc21 | 1200 | 5.92
CC(=O)Oc1c2ccccc2c(OC(C)=O)c2c(-c3ccc(F)cc3)noc12 | > 100000 | 
C=CCNC1=C2C[C@@H](C)C[C@H](OC)[C@H](O)[C@@H](C)/C=C(\C)[C@H](OC(N)=O)[C@@H](OC)/C=C\C=C(/C)C(=O)NC(=CC1=O)C2=O [TANESPIMYCIN] | 1100 | 
O=C1c2cccc(O)c2C(=O)c2c(-c3ccncc3)noc21 | > 100000 | 
COc1cccc2c1C(=O)c1c(-c3cc[n+](Cc4ccccc4)cc3)noc1C2=O.[Br-] | 340 | 6.47
COc1cc(O)c(-c2noc3c2C(=O)c2ccccc2C3=O)cc1Cl | > 100000 | 

Results, then the compound that gave them:

IC50 [nM] | pIC50 | Compound
390 | 6.41 | O=C1c2ccccc2C(=O)c2c(-c3ccncc3)noc21
540 | 6.27 | O=C1c2ccccc2C(=O)c2c(-c3cccnc3)noc21
> 100000 |  | O=C1c2ccccc2C(=O)c2c(-c3ccc(O)cc3)noc21
770 | 6.11 | O=C1c2ccccc2C(=O)c2c(-c3ccc[n+](Cc4ccccc4)c3)noc21.[Br-]
200000 | 3.7 | O=C1c2ccccc2C(=O)c2c(-c3ccc(F)cc3)noc21
> 100000 |  | O=C1c2ccccc2C(=O)c2c(/C=C/c3ccccc3)noc21
1060 | 5.97 | O=C1c2ccccc2C(=O)c2c(-c3ccccn3)noc21
